High-throughput results (PubChem BioAssay)
IDE cell inh: human IDE inhibitors in live cells, primary screen, fluorescence polarization, HEK cells, FAbetaB substrate. FAbetaB cleavage. inhibition, % at 5.59 µM. 320,000 compounds, 0.41% hits;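 active = percent inhibition above the average of all tested compounds plus 3 SD, set per screening campaign, cut at about 16% in these data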;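 note: IDE supplied by intact live HEK cells; FP after avidin binding of uncleaved biotin substrate so inhibition keeps polarization high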
HDAC3 inh: HDAC3 deacetylase inhibitors, primary screen, biochemical, fluorescence, cell-free homogeneous. Histone deacetylase 3 (Homo sapiens), O15379. recombinant HDAC3, fluorogenic peptide/trypsin coupled. inhibition, % at 8.3 µM. 320,000 compounds, 0.15% hits; in the data active = inhibition above about 26%, passing the limit was not always enough
Target sequence (O15379 whole entry, looked up): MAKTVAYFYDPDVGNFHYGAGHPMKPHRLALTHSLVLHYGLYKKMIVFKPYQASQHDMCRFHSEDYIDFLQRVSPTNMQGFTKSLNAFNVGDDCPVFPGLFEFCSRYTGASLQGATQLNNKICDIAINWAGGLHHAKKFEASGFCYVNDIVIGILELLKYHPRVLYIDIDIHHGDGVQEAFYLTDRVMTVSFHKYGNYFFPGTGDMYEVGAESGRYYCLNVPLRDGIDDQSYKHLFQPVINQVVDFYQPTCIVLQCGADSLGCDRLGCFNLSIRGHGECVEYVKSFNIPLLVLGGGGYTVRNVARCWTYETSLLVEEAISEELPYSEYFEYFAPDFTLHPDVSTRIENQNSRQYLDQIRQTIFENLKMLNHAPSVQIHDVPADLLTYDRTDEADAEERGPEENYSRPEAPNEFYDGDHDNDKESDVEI
CR mimetic SO: reduction of superoxide in aged yeast, primary screen, HTS. S. cerevisiae aged cells, superoxide DHE fluorescence; hits give low values. superoxide response (% of plate mean), % at 10 µM. 330,000 compounds, 0.18% hits;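 active = superoxide response under a set limit, about three screen SD below normal, cut at about 65% in these data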;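 note: yeast aged for seven days with compound at 30 °C before DHE staining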
IDE act: human IDE activators in live cells, primary screen, fluorescence polarization, HEK cells, FAbeta-B substrate; Insulin-degrading enzyme (Homo sapiens), P14735; FAbeta-B cleavage; 0% vehicle, 100% cell-free pure enzyme wells; activation, % at 5.96 µM; 340,000 compounds, 0.073% hits; AID 493087, 2011;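 active = activation above the mean of all tested compounds plus 3 SD, set per screening campaign, cut at about 17% in these data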
Efflux pump inh: inhibitors of Candida efflux pumps in yeast, primary screen, S. cerevisiae, Nile Red, multiplex. inhibition, % at 10 µM. AID 485275, 2010. S. cerevisiae Candida pump triplex. 330,000 compounds, 0.44% hits;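 active = plate passing quality check with inhibition over a set limit, or well fluorescence over plate mean plus 4 SD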;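 note: Nile Red retained in pooled yeast measured as flow cytometry median fluorescence; higher means more Nile Red kept so more efflux inhibition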
Tb MetRS inh: T. brucei MetRS inhibitors, primary screen, biochemical, luminescence; methionyl-tRNA synthetase (Trypanosoma brucei brucei); purified T. brucei MetRS, ATP depletion, Kinase-Glo luminescence; inhibition, % at 11.9 µM; 360,000 compounds, 0.4% hits;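 active = inhibition above a per-plate cutoff of the control wells' mean inhibition plus 3 SD, cut at about 5.5% in these data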
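Measured by: Kinase-Glo luciferase luminescence reporting remaining unconsumed ATP. Material: purified T. brucei MetRS enzyme. Doses: 11.9 µM compound single dose, 0.9% DMSO. Medium: HEPES buffer containing pyrophosphatase, BSA, spermine, DTT. Times: 15 min preincubation, 2 h reaction, all 25 °C. Reagent: methionine, ATP and bulk E. coli tRNA.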
Each line names hits and unclear results; the compound was inactive in the other large screens; ! = a repeat was not active. Shown are actives, neighbours in structure and some others; about 1.4% of the full set was active somewhere.

O=[N+]([O-])c1c(Nc2ccccn2)cc(Cl)c2nonc12	Efflux pump inh 11
CCOC(=O)C1CCCN(Cc2nc(C3CC3)no2)C1 (stereo unspecified)	none
C/C(CC(=O)Nc1ccc(F)cc1)=N\NC(=O)Cc1csc(N)n1	CR mimetic SO 64
O=C(Nc1ccc(C(F)(F)F)cc1)N1CCN(c2ccnc3cc(Cl)ccc23)CC1	IDE cell inh 30 (no result: IDE act)
c1ccc(SCc2nc3ccccc3[nH]2)cc1	Tb MetRS inh 6.5
COc1cc(NC(=O)N2CCNC2=O)cc(C(=O)Nc2cccc(C(F)(F)F)c2)c1	IDE act 38
O=C(Cc1ccccc1)NC1CCCCC1	none (no result: IDE cell inh, HDAC3 inh, CR mimetic SO, IDE act, Efflux pump inh)
O=[N+]([O-])c1ccc(/C=C/C2=NN(c3ccccc3)C(c3ccco3)C2)o1 (stereo unspecified)	none (no result: IDE cell inh, HDAC3 inh, CR mimetic SO, Efflux pump inh)
COc1ccc(C(C(=O)NC(C)(C)C)N(C(=O)CCC(=O)Nc2cc(C)on2)c2cccc(C)c2C)cc1 (stereo unspecified)	none
CCOC(=O)C(C)(C)Oc1cccc2c1S(=O)(=O)c1ccccc1-2	none
COC(=O)C[C@@H]1CC[C@H](NC(=O)CC2CC2)[C@@H](CO)O1	none (no result: IDE cell inh, HDAC3 inh, CR mimetic SO, IDE act, Efflux pump inh)
C=CC[C@H](CC(=O)N(CCO)Cc1ccccc1)C(=O)N[C@H](COC(=O)[C@@H](CC=C)Cc1ccc(F)cc1)Cc1c[nH]c2ccccc12	HDAC3 inh 41
Cc1ccccc1CCNC(=O)Cn1nc(C)c2c(C)n(-c3ccccc3)nc2c1=O	none
CCC1=NNc2cccc3c(OC)ccc1c23	HDAC3 inh 31, CR mimetic SO 55 (no result: IDE act, Tb MetRS inh)
C#CCOCCOCCOCCNc1nc(N2CCN(C(=O)CCCCCCCCCCNC(=O)[C@H]([C@@H](C)CC)n3cc(CCCCCN)nn3)CC2)nc(N2CCN(C(=O)CCCCCCCCCCNC(=O)[C@H](CO)n3cc(CCCCCN)nn3)CC2)n1	IDE act 37
CN1C(=CC=C2C=C(I)C(=O)C(I)=C2)C(C)(C)c2ccccc21	none (no result: IDE cell inh, HDAC3 inh, CR mimetic SO, Efflux pump inh)
CCn1c(CN2CCOCC2)nnc1SCC(=O)Nc1ccccc1Cl	none
O=C(Cc1ccccc1)NCC(=O)N1CCN(c2ccc(F)cc2)CC1	none (no result: IDE cell inh, HDAC3 inh, CR mimetic SO, IDE act, Efflux pump inh)
CSc1sc(-c2n[nH]c(=S)n2C)c2c1C=CCC2	HDAC3 inh 34
CCC(=O)N1CCN=C1SCc1cccc(C(F)(F)F)c1	none
C#CCOCCOCCOCCNc1nc(N2CCN(C(=O)CCCCCCCCCCNC(=O)[C@H]([C@@H](C)CC)n3cc(CCCCCN)nn3)CC2)nc(N2CCN(C(=O)CCCCCCCCCCNC(=O)[C@H]([C@@H](C)CC)n3cc(CCCCN=C(N)N)nn3)CC2)n1	IDE act 51
Cc1nc(N2CCN(c3ccccn3)CC2)c2c(C)c(C(=O)N3CCN(c4ccc(F)cc4)CC3)sc2n1	Efflux pump inh 0.5
COc1ccccc1C(=O)COC(=O)c1nc(Cl)ccc1Cl	none
COc1ccc(NC(=O)c2cc([N+](=O)[O-])ccc2O)cc1	IDE act 22
Cc1ccc(/C=c2\sc3nc(-c4ccco4)nn3c2=O)o1	none
CN(c1ccc(C(=O)COC(=O)C2CC2)cc1)S(C)(=O)=O	none
COc1ccc(-c2nc3cnccn3c2NCc2ccccc2)cc1SC1CCCCC1	HDAC3 inh 29
CC1=C(C(=O)OC(C)C)C(c2cccs2)NC(=O)N1 (stereo unspecified)	none
COc1ccc2nc(NCc3ccccc3)[nH]c2c1	none
CCOc1ccc(C2=C(C=Nc3c(C)n(C)n(-c4ccccc4)c3=O)C(c3ccc(F)cc3)c3ccccc3O2)cc1 (stereo unspecified)	none
CC(CCC(C)C(C)(C)C)[C@@H]1CC[C@H]2C3C[C@H](OS(O)(=S)=S)[C@H]4C[C@H](OS(O)(=S)=S)[C@@H](OS(O)(=S)=S)C[C@]4(C)[C@H]3CC[C@]12C (stereo partly specified) (tested in a mixture with another compound)	Efflux pump inh 2.1, Tb MetRS inh 16
COc1cc(NC(=O)CC(C)S(=O)(=O)c2ccc3c(c2)NC(=O)CO3)cc(OC)c1OC (stereo unspecified)	none
Cc1ccc(-n2nc3c(=O)n(CC(=O)NCc4ccc(C)o4)nc(C)c3c2C)cc1	none
N#C/C(=C\c1ccccc1OCC(=O)O)c1nc2ccccc2[nH]1	none
Cn1c2c(c(=O)n3ncnc13)CCCC2	IDE cell inh 17
COc1ccc2[nH]c3c(=O)n(CCCCC(=O)NCCN4CCCC4)c(=S)[nH]c3c2c1	HDAC3 inh 30
O=c1oc2c(O)cccc2cc1-c1nc2ccccc2[nH]1	IDE act 61 (no result: IDE cell inh)
O=C(NCCc1nc2ccccc2[nH]1)/C(=C/c1ccc(F)cc1)NC(=O)c1ccco1	none
COc1cc(C(=O)Nc2ccc(C)c(S(=O)(=O)N(C)C)c2)ccc1OCC(=O)N1CCOCC1	none
C(=C\c1ccco1)/C1=NN(c2ccccc2)C(c2ccco2)C1 (stereo unspecified)	Efflux pump inh 1.4
Cc1ccc(OCCSCc2nc3ccccc3[nH]2)cc1	Tb MetRS inh 6.8
Cc1nn(C)c(C)c1NC(=S)Nc1ccc(S(=O)(=O)Nc2ncccn2)cc1	none
COc1cc2c(cc1OC)CN(C(=S)Nc1ccccc1Cl)CC2	none
C=CCn1c(SCC(=O)NC2CC2)nnc1-c1cccc(OC)c1	none
COC(=O)Cn1c(=NC(=O)c2ccc(OC)cc2)sc2cc(OC)ccc21	none
COc1ccc2c(c1)OC[C@H]1[C@@H]2N2C(=O)CNC(=O)[C@@]2(C)[C@H]1c1ccccc1	none
COc1ccc2c(c1)c(C(=O)N/N=C/c1cccc(Br)c1)c(C)n2C	IDE cell inh 18
C#CCOCCOCCOCCNc1nc(N2CCN(C(=O)CCCCCCCCCCNC(=O)Cn3cc(CCCCCN)nn3)CC2)nc(N2CCN(C(=O)CCCCCCCCCCNC(=O)[C@H]([C@@H](C)CC)n3cc(CCCCN=C(N)N)nn3)CC2)n1	HDAC3 inh inconclusive, IDE act 42
CCCCCCSc1cc(-c2nc3cc(C)ccn3c2NC2CCCCC2)ccc1OC	none
C=CCC[C@@H](Cc1ccc(F)cc1)C(=O)OC[C@@H]1CCCN1C(=O)[C@@H](CC=C)CC(=O)N[C@@H](CO)Cc1ccccc1	HDAC3 inh 35
C#CCOCCOCCOCCNc1nc(N2CCN(C(=O)CCCCCCCCCCNC(=O)[C@H]([C@@H](C)CC)n3cc(CCCCN=C(N)N)nn3)CC2)nc(N2CCN(C(=O)CCCCCCCCCCNC(=O)[C@H](CO)n3cc(CCCCCN)nn3)CC2)n1	IDE act 40
C=CC[C@@H](CC(=O)N(CCO)Cc1ccccc1)C(=O)N[C@@H](COC(=O)[C@@H](CC=C)Cc1ccc(F)cc1)Cc1ccccc1	HDAC3 inh 35
O=C1N/C(=C\c2ccc(O)cc2)C(=O)c2ccccc21	Tb MetRS inh 7.8
C[c-]1[c-](C)[c-](C)[c-](C)[c-]1C.[Fe].c1cc2nccc(N3CCCC3)[c-]2c1 (stereo unspecified)	HDAC3 inh 29!
